Our source for the EC50 and MIC values is ChEMBL document CHEMBL5108036, “A concise SAR-analysis of antimicrobial cationic amphipathic barbiturates for an improved activity-toxicity profile” (Eur J Med Chem, 2022).

The structures appear in SMILES notation. Some results are limits rather than exact numbers.

Data set [1] can be described thus: Hemolytic activity in human RBC measured after 1 hr by microplate reader method. It counts as toxicity, cell-based, Erythrocyte. To be noted: human, human red blood cells (erythrocytes). In outline: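 Human red blood cell lysis was used as the cytotoxicity read-out, expressed as EC50 in µg/mL. The highest concentration tested was 500 µM. Compounds were tested as di-TFA salts.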

A further data set relates to Escherichia coli. The data set can be described thus: Antibacterial activity against Escherichia coli ATCC 25922 incubated for 48 hrs and measured by broth microdilution assay. The format is functional. In outline:
(§1)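 MICs in µg/mL were measured against the reference strains S. aureus ATCC 9144, B. subtilis 168, E. coli ATCC 25922 and P. aeruginosa ATCC 27853. Compounds were tested as di-TFA salts.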
In general terms: Broth dilution looks for growth in wells or tubes with falling amounts of substance.

Another data set relates to Pseudomonas aeruginosa. The data set can be described thus: Antibacterial activity against Pseudomonas aeruginosa ATCC 27853 incubated for 48 hrs and measured by broth microdilution assay. It counts as functional. Summed up: as §1
Another data set has as its system Bacillus subtilis. In words: Antibacterial activity against Bacillus subtilis 168 incubated for 48 hrs and measured by broth microdilution assay. The format is functional. Summed up: as §1
For a further data set, the system named is Staphylococcus aureus. In words: Antibacterial activity against Staphylococcus aureus ATCC 9144 incubated for 48 hrs and measured by broth microdilution assay. The format is functional. Summed up: as §1

As a reminder, the EC50 is the concentration that produces a half-maximal response. A lower EC50 goes with higher potency in that assay. Broadly, the MIC is the lowest concentration that inhibits growth of the organism.

Take `N=C(N)N[C@H]1CC[C@@H](N2C(=O)N([C@H]3CC[C@@H](NC(=N)N)CC3)C(=O)C(Cc3cc(Br)cc(Br)c3)(Cc3cc(Br)cc(Br)c3)C2=O)CC1.O=C(O)C(F)(F)F.O=C(O)C(F)(F)F`: in data set [1], a half-maximal effect (EC50 at 1 h) was put at 30 µg/mL. Moreover, the MIC is 4 µg/mL against Escherichia coli, 4 µg/mL in the data set with Pseudomonas aeruginosa, 1 µg/mL with Bacillus subtilis and 2 µg/mL in the data set with Staphylococcus aureus.

For `N=C(N)NCCCCCCN1C(=O)N(CCCCCCNC(=N)N)C(=O)C(Cc2cc(Br)cc(Br)c2)(Cc2cc(Br)cc(Br)c2)C1=O.O=C(O)C(F)(F)F.O=C(O)C(F)(F)F`, a half-maximal response in data set [1] (EC50 at 1 h) required 57 µg/mL. Besides, the MIC is 4 µg/mL with Escherichia coli, 32 µg/mL in the data set on Pseudomonas aeruginosa, 4 µg/mL against Bacillus subtilis and 4 µg/mL with Staphylococcus aureus.

Consider `NCCCCN1C(=O)N(CCCCN)C(=O)C(Cc2cc(Br)cc(Br)c2)(Cc2ccc3ccccc3n2)C1=O.O=C(O)C(F)(F)F.O=C(O)C(F)(F)F`, for which, in data set [1], the EC50 at 1 h is over 444 µg/mL. The MIC against Escherichia coli was 128 µg/mL; against Pseudomonas aeruginosa, 256 µg/mL; with Bacillus subtilis, 8 µg/mL; against Staphylococcus aureus, 32 µg/mL.

`N=C(N)NCCCCN1C(=O)N(CCCCNC(=N)N)C(=O)C(Cc2ccc3ccccc3n2)(Cc2ccc3ccccc3n2)C1=O.O=C(O)C(F)(F)F.O=C(O)C(F)(F)F`: the EC50 at 1 h in data set [1] was over 432 µg/mL. Moreover, the MIC against Escherichia coli is 128 µg/mL; with Pseudomonas aeruginosa it was over 256 µg/mL; against Bacillus subtilis, 16 µg/mL; with Staphylococcus aureus, 8 µg/mL.

For the molecule `CCCCCCC1(CCCCCC)C(=O)N(CCCCNC(=N)N)C(=O)N(CCCCNC(=N)N)C1=O.O=C(O)C(F)(F)F.O=C(O)C(F)(F)F`, the response in data set [1] was half-maximal at 143 µg/mL (EC50 at 1 h). Moreover, the MIC against Escherichia coli amounted to 4 µg/mL; in the data set on Pseudomonas aeruginosa, 16 µg/mL; in the data set on Bacillus subtilis, 2 µg/mL; in the data set with Staphylococcus aureus, 2 µg/mL.

As to `NCCCN1C(=O)N(CCCN)C(=O)C(Cc2ccc(C(F)(F)F)cc2)(Cc2ccc(C(F)(F)F)cc2)C1=O.O=C(O)C(F)(F)F.O=C(O)C(F)(F)F`, the EC50 at 1 h in data set [1] was over 393 µg/mL. Also, the MIC in the data set with Escherichia coli was found to be 64 µg/mL; with Pseudomonas aeruginosa, 128 µg/mL; against Bacillus subtilis it was 16 µg/mL; against Staphylococcus aureus, 64 µg/mL.

`CC(C)(C)c1ccc(CC2(Cc3cc(Br)cc(Br)c3)C(=O)N(CCCN)C(=O)N(CCCN)C2=O)cc1.O=C(O)C(F)(F)F.O=C(O)C(F)(F)F` yielded an EC50 at 1 h in data set [1] of 47 µg/mL. For the same molecule, the MIC is 8 µg/mL in the data set on Escherichia coli, 8 µg/mL against Pseudomonas aeruginosa, 2 µg/mL in the data set with Bacillus subtilis and 4 µg/mL against Staphylococcus aureus.

In data set [1], `NCCCCN1C(=O)N(CCCCN)C(=O)C(Cc2cc(Br)cc(Br)c2)(Cc2cc(C(F)(F)F)cc(C(F)(F)F)c2)C1=O.O=C(O)C(F)(F)F.O=C(O)C(F)(F)F` came in with an EC50 at 1 h of 93 µg/mL. Further, the MIC in the data set on Escherichia coli is 8 µg/mL; in the data set with Pseudomonas aeruginosa, 8 µg/mL; with Bacillus subtilis, 2 µg/mL; with Staphylococcus aureus, 8 µg/mL.

In turn, `N[C@H]1C[C@H](N2C(=O)N([C@H]3C[C@H](N)C3)C(=O)C(Cc3cc(Br)cc(Br)c3)(Cc3cc(Br)cc(Br)c3)C2=O)C1.O=C(O)C(F)(F)F.O=C(O)C(F)(F)F` registered an EC50 at 1 h in data set [1] of 93 µg/mL. The MIC with Escherichia coli was determined as 4 µg/mL; against Pseudomonas aeruginosa, 8 µg/mL; against Bacillus subtilis, 4 µg/mL; with Staphylococcus aureus, 4 µg/mL.

With `CCCCCCC1(Cc2cc(Br)cc(Br)c2)C(=O)N(CCCCNC(=N)N)C(=O)N(CCCCNC(=N)N)C1=O.O=C(O)C(F)(F)F.O=C(O)C(F)(F)F` (stereo not given), in data set [1], the EC50 at 1 h was determined as 58 µg/mL. The MIC came to 4 µg/mL in the data set on Escherichia coli, 8 µg/mL with Pseudomonas aeruginosa, 4 µg/mL in the data set with Bacillus subtilis and 2 µg/mL in the data set on Staphylococcus aureus.

Regarding `N=C(N)NCCCCN1C(=O)N(CCCCNC(=N)N)C(=O)C(Cc2ccc3cc(Br)ccc3n2)(Cc2ccc3cc(Br)ccc3n2)C1=O.O=C(O)C(F)(F)F.O=C(O)C(F)(F)F`, a half-maximal response in data set [1] (EC50 at 1 h) required 461 µg/mL. Moreover, the MIC against Escherichia coli is 16 µg/mL; with Pseudomonas aeruginosa, 128 µg/mL; in the data set with Bacillus subtilis, 4 µg/mL; with Staphylococcus aureus, 2 µg/mL.

For the molecule `N=C(N)N[C@H]1C[C@@H](N2C(=O)N([C@H]3C[C@@H](NC(=N)N)C3)C(=O)C(Cc3cc(Br)cc(Br)c3)(Cc3cc(Br)cc(Br)c3)C2=O)C1.O=C(O)C(F)(F)F.O=C(O)C(F)(F)F`, the midpoint of the response in data set [1], the EC50 at 1 h, lay at 75 µg/mL. Moreover, the MIC against Escherichia coli stood at 4 µg/mL; against Pseudomonas aeruginosa, 8 µg/mL; in the data set with Bacillus subtilis, 2 µg/mL; in the data set with Staphylococcus aureus, 2 µg/mL.

In data set [1], `N=C(N)NCCCN1C(=O)N(CCCNC(=N)N)C(=O)C(Cc2ccc(Br)c3ccccc23)(Cc2ccc(Br)c3ccccc23)C1=O.O=C(O)C(F)(F)F.O=C(O)C(F)(F)F` had an EC50 at 1 h of 61 µg/mL. For the same molecule, the minimum inhibitory concentration (MIC) in the data set with Escherichia coli was 4 µg/mL; against Pseudomonas aeruginosa it was 8 µg/mL; with Bacillus subtilis, 2 µg/mL; against Staphylococcus aureus it was 2 µg/mL.

Consider `N=C(N)NCCCCN1C(=O)N(CCCCNC(=N)N)C(=O)C(Cc2c(Br)cc(Br)cc2Br)(Cc2c(Br)cc(Br)cc2Br)C1=O.O=C(O)C(F)(F)F.O=C(O)C(F)(F)F`, for which the EC50 at 1 h in data set [1] is 30 µg/mL. For the same molecule, the MIC with Escherichia coli came out at 4 µg/mL; with Pseudomonas aeruginosa it was 4 µg/mL; against Bacillus subtilis, 1 µg/mL; with Staphylococcus aureus, 2 µg/mL.

Regarding `NCCCN1C(=O)N(CCCN)C(=O)C(Cc2ccc(Br)c3ccccc23)(Cc2ccc(Br)c3ccccc23)C1=O.O=C(O)C(F)(F)F.O=C(O)C(F)(F)F`, the EC50 at 1 h in data set [1] was determined as 23 µg/mL. For the same molecule, the MIC in the data set with Escherichia coli stood at 4 µg/mL; against Pseudomonas aeruginosa, 4 µg/mL; with Bacillus subtilis it was 2 µg/mL; against Staphylococcus aureus it was 2 µg/mL.

Consider `NCCCN1C(=O)N(CCCN)C(=O)C(Cc2ccc3cc(Br)ccc3n2)(Cc2ccc3cc(Br)ccc3n2)C1=O.O=C(O)C(F)(F)F.O=C(O)C(F)(F)F`, for which the EC50 at 1 h in data set [1] was over 455 µg/mL. Further, the MIC against Escherichia coli turned out to be 64 µg/mL; against Pseudomonas aeruginosa, 256 µg/mL; in the data set on Bacillus subtilis, 8 µg/mL; against Staphylococcus aureus, 32 µg/mL.

In data set [1], `CC(C)(C)c1ccc(CC2(Cc3cc(Br)cc(Br)c3)C(=O)N(CCCCNC(=N)N)C(=O)N(CCCCNC(=N)N)C2=O)cc1.O=C(O)C(F)(F)F.O=C(O)C(F)(F)F` (stereo not given) yielded an EC50 at 1 h of 39 µg/mL. The MIC is 2 µg/mL in the data set on Escherichia coli, 4 µg/mL with Pseudomonas aeruginosa, 2 µg/mL in the data set on Bacillus subtilis and 2 µg/mL with Staphylococcus aureus.

`NCCCCN1C(=O)N(CCCCN)C(=O)C(Cc2ccc(Br)c3ccccc23)(Cc2ccc(Br)c3ccccc23)C1=O.O=C(O)C(F)(F)F.O=C(O)C(F)(F)F` had a concentration giving a half-maximal response (EC50) at 1 h in data set [1] of 27 µg/mL. The MIC with Escherichia coli is 4 µg/mL; in the data set on Pseudomonas aeruginosa, 4 µg/mL; against Bacillus subtilis it was 2 µg/mL; against Staphylococcus aureus, 2 µg/mL.

`N=C(N)NCCCCN1C(=O)N(CCCCNC(=N)N)C(=O)C(Cc2ccc(Br)c3ccccc23)(Cc2ccc(Br)c3ccccc23)C1=O.O=C(O)C(F)(F)F.O=C(O)C(F)(F)F` displayed an EC50 at 1 h in data set [1] of 36 µg/mL. For the same molecule, the MIC in the data set with Escherichia coli was 4 µg/mL; against Pseudomonas aeruginosa, 8 µg/mL; against Bacillus subtilis, 4 µg/mL; in the data set with Staphylococcus aureus, 4 µg/mL.

For `CN(C)CCCCN1C(=O)N(CCCCN(C)C)C(=O)C(Cc2cc(Br)cc(Br)c2)(Cc2cc(Br)cc(Br)c2)C1=O.O=C(O)C(F)(F)F.O=C(O)C(F)(F)F`, the 50% effective concentration (EC50) at 1 h in data set [1] is 157 µg/mL. Moreover, the MIC came to 8 µg/mL with Escherichia coli, 64 µg/mL in the data set on Pseudomonas aeruginosa, 4 µg/mL against Bacillus subtilis and 8 µg/mL against Staphylococcus aureus.
